From ChEMBL document CHEMBL3797056, “An evaluation of Minor Groove Binders as anti-Trypanosoma brucei brucei therapeutics” (Eur J Med Chem, 2016)
The source made the active and inactive calls. The rule behind the calls is not given here.

Legend:
[1] = Drug uptake in Trypanosoma brucei brucei Lister 427 bloodstream forms nucleus at 50 uM after 2 hrs by FITC/DsRed staining based fluorescence microscopic analysis; format: ADME
Outline: (§1)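 Parasites at 1 × 10^7 cells/mL exposed to 50 μM compound for 2 h at 37 °C, humidified 5% CO2. Washed in PBS, mixed 1:1 with 2% w/v low-melting agarose and spread under a coverslip for fluorescence microscopy.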

[2] = test system: Trypanosoma brucei brucei; assay: Binding affinity to kinetoplast DNA in Trypanosoma brucei brucei Lister 427 bloodstream forms at 50 uM after 2 hrs by FITC/DsRed staining based fluorescence microscopic analysis; outline: as §1
[3] = Selectivity index, ratio of IC50 for HEK293 cells to IC50 for Trypanosoma brucei brucei Lister 427 bloodstream forms; format: toxicity, cell-based; conditions: human, read-out: Ratio IC50
[4] = test system: HEK293; assay: Cytotoxicity against HEK293 cells assessed as growth inhibition after 72 hrs by alamar blue viability assay; format: cell-based; conditions: Homo sapiens, HEK293, 72 h
Outline: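 HEK 293 cells kept in DMEM + 10% FBS at 37 °C, 5% CO2, harvested at 80% confluence, 2000 cells/well, equilibrated overnight. Serial compound dilutions for 72 h; puromycin positive control, 0.4% DMSO negative. […] Two experiments, duplicate points.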

[5] = test system: Trypanosoma brucei brucei; assay: Antitrypanosomal activity against Trypanosoma brucei brucei Lister 427 bloodstream forms incubated for 48 hrs by alamar blue assay; format: functional, organism-based; conditions: Lister 427, 48 h

Row | SMILES | selectivity ratio [3] | IC50 [4] [µM] | further results
1 | CN(C)c1ccc(/C=C/c2ccc(C(=O)Nc3cc(C(=O)Nc4cc(C(=O)NCCN5CCOCC5)n(C)c4)n(C)c3)cn2)cc1 |  |  | Drug uptake [1]: Active; Activity [2]: Active
2 | Cn1cc(NC(=O)c2cc(NC(=O)c3cc(NC(=O)c4cc5ccccc5cn4)cn3C)cn2C)cc1C(=O)NCCCN1CCOCC1 | > 2940 | > 20 | 
3 | Cn1cc(NC(=O)c2cc(NC(=O)c3ccc(/C=C/c4ccc5nsnc5c4)cc3)cn2C)cc1C(=O)NCCN1CCOCC1 | > 2740 | > 20 | 
4 | CC(C)CCc1sc(NC(=O)c2cc(NC(=O)c3ccc(/C=C/c4ccc5ccccc5c4)cc3)cn2C)nc1C(=O)NCCN1CCOCC1 | > 500 | > 20 | 
5 | Cn1cc(NC(=O)c2cc(NC(=O)c3cc(NC=O)cn3C)cn2C)cc1C(=O)NCCN1CCOCC1 |  |  | IC50 [5]: 48 µM
6 | COc1cccc(C(=N)Nc2cc(C(=O)Nc3cc(C(=O)Nc4nc(C(=O)NCCN5CCOCC5)c(C(C)C)s4)n(C)c3)n(C)c2)c1 |  |  | IC50 [5]: > 75 µM
7 | CC(C)CCc1sc(NC(=O)c2cc(NC(=O)c3cc(/C=C/c4ccc([N+](=O)[O-])cc4)cn3C)cn2C)nc1C(=O)NCCN1CCOCC1 | > 1850 |  | 
8 | Cn1cc(NC(=O)c2cc(NC(=O)c3ccc(/C=C/c4ccc5nonc5c4)cc3)cn2C)cc1C(=O)NCCN1CCOCC1 | > 1050 | > 20 | 
